Measured values published in ChEMBL document CHEMBL4689842, “EUbOPEN Chemogenomics Library wave 1” (2021).

Tests used:
Assay type in all cases: toxicity, cell-based
HEK-293T = experiment: Incucyte cell viability with HEK293T; conditions: human, 10 µM, compound concentration 10 uM; note: filed as whole numbers so only -1 and 0 and 1 occur
U2OS [1] = experiment: Multiplex assay against U2OS; conditions: human
Method in brief: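 Phenotypes for tubulin, mitochondrial mass and membrane permeability are expressed as per cents of healthy-nucleus cells. Cells were stained live at seeding with Hoechst33342, BioTracker Green Microtubule Cytoskeleton Dye, MitoTracker Red and Annexin V Alexa Fluor 680, then imaged after compound addition on a CQ1 microscope at 37°C and 5% CO2. Machine-learning gating in CellPathfinder separated Hoechst high-intensity objects from normal cells, divided normal cells by nuclear state (healthy, pyknosed, fragmented) and divided pyknosed cells into mitotic or apoptotic.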

Fibroblast = experiment: Incucyte cell viability with human fibroblast; conditions: 10 µM, compound concentration 10 uM; note: filed as whole numbers so only -1 and 0 and 1 occur
U2OS [2] = experiment: Incucyte cell viability with U2OS; conditions: human, 10 µM, compound concentration 10 uM; note: filed as whole numbers so only -1 and 0 and 1 occur
[3] = 0 h, replicate number 2, timepoint 0 hours
[4] = 6 h, replicate number 1, timepoint 6 hours
[5] = 12 h, replicate number 1, timepoint 12 hours
[6] = 18 h, replicate number 1, timepoint 18 hours
[7] = 24 h, replicate number 1, timepoint 24 hours
[8] = 12 h, 1 µM, compound concentration 1 uM, replicate 1
[9] = 12 h, 1 µM, compound concentration 1 uM, replicate 2
[10] = 12 h, 10 µM, compound concentration 10 uM, replicate 1
[11] = 12 h, 10 µM, compound concentration 10 uM, replicate 2
[12] = 24 h, 1 µM, compound concentration 1 uM, replicate 1
[13] = 24 h, 1 µM, compound concentration 1 uM, replicate 2
[14] = 24 h, 10 µM, compound concentration 10 uM, replicate 1
[15] = 24 h, 10 µM, compound concentration 10 uM, replicate 2
[16] = 48 h, 1 µM, compound concentration 1 uM, replicate 1
[17] = 48 h, 1 µM, compound concentration 1 uM, replicate 2
[18] = 48 h, 10 µM, compound concentration 10 uM, replicate 1
[19] = 48 h, 10 µM, compound concentration 10 uM, replicate 2

With `COc1cc2c(NC3CCN(C(C)C)CC3)nc(N3CCC(F)(F)CC3)nc2cc1OCCCN1CCCC1` the “Growth Rate” value (HEK-293T; [3]) was 1, the “Growth Rate” value (HEK-293T; [4]) was 0 and the “Growth Rate” value (HEK-293T; [5]) was 0. For the same compound, the “Growth Rate” value (HEK-293T; [6]) was 0, the “Growth Rate” value (HEK-293T; [7]) was 0 and the “Population Apoptotic (%)” value (U2OS [1]; [8]) was 44%. For the same compound, the “Population Fragmented Nuclei (%)” value (U2OS [1]; [8]) was 10%, the “Population Healthy Nuclei (%)” value (U2OS [1]; [8]) was 72% and the “Population Hoechst High Intensity Objects (%)” value (U2OS [1]; [8]) was 13%. For the same compound, the “Population Mitochondria Different-Phenotype (%)” value (U2OS [1]; [8]) was 17%, the “Population Mitotic Cells (%)” value (U2OS [1]; [8]) was 55% and the “Population Normal (%)” value (U2OS [1]; [8]) was 86%. The “Population Pyknosed Nuclei (%)” value (U2OS [1]; [8]) was 17%, the “Total Cell Count” value (U2OS [1]; [8]) was 136 and the “Population Apoptotic (%)” value (U2OS [1]; [9]) was 30%. For the same compound, the “Population Fragmented Nuclei (%)” value (U2OS [1]; [9]) was 20%, the “Population Healthy Nuclei (%)” value (U2OS [1]; [9]) was 67% and the “Population Hoechst High Intensity Objects (%)” value (U2OS [1]; [9]) was 5%. The “Population Membrane Permeable-Phenotype (%)” value (U2OS [1]; [9]) was 3%, the “Population Mitochondria Different-Phenotype (%)” value (U2OS [1]; [9]) was 22% and the “Population Mitotic Cells (%)” value (U2OS [1]; [9]) was 70%. For the same compound, the “Population Normal (%)” value (U2OS [1]; [9]) was 94%, the “Population Pyknosed Nuclei (%)” value (U2OS [1]; [9]) was 11% and the “Population Tubulin-Different-Phenotype (%)” value (U2OS [1]; [9]) was 19%. The “Total Cell Count” value (U2OS [1]; [9]) was 105, the “Population Apoptotic (%)” value (U2OS [1]; [10]) was 68% and the “Population Fragmented Nuclei (%)” value (U2OS [1]; [10]) was 14%. The “Population Healthy Nuclei (%)” value (U2OS [1]; [10]) was 71%, the “Population Hoechst High Intensity Objects (%)” value (U2OS [1]; [10]) was 8% and the “Population Membrane Permeable-Phenotype (%)” value (U2OS [1]; [10]) was 27%. The “Population Mitochondria Different-Phenotype (%)” value (U2OS [1]; [10]) was 98%, the “Population Mitotic Cells (%)” value (U2OS [1]; [10]) was 31% and the “Population Normal (%)” value (U2OS [1]; [10]) was 91%. The “Population Pyknosed Nuclei (%)” value (U2OS [1]; [10]) was 14%, the “Population Tubulin-Different-Phenotype (%)” value (U2OS [1]; [10]) was 100% and the “Total Cell Count” value (U2OS [1]; [10]) was 181. For the same compound, the “Population Apoptotic (%)” value (U2OS [1]; [11]) was 66%, the “Population Fragmented Nuclei (%)” value (U2OS [1]; [11]) was 11% and the “Population Healthy Nuclei (%)” value (U2OS [1]; [11]) was 76%. For the same compound, the “Population Membrane Permeable-Phenotype (%)” value (U2OS [1]; [11]) was 66%, the “Population Mitochondria Different-Phenotype (%)” value (U2OS [1]; [11]) was 97% and the “Population Mitotic Cells (%)” value (U2OS [1]; [11]) was 33%. For the same compound, the “Population Pyknosed Nuclei (%)” value (U2OS [1]; [11]) was 11%, the “Population Tubulin-Different-Phenotype (%)” value (U2OS [1]; [11]) was 97% and the “Total Cell Count” value (U2OS [1]; [11]) was 89. For the same compound, the “Population Apoptotic (%)” value (U2OS [1]; [12]) was 31%, the “Population Fragmented Nuclei (%)” value (U2OS [1]; [12]) was 9% and the “Population Healthy Nuclei (%)” value (U2OS [1]; [12]) was 65%. For the same compound, the “Population Hoechst High Intensity Objects (%)” value (U2OS [1]; [12]) was 11%, the “Population Membrane Permeable-Phenotype (%)” value (U2OS [1]; [12]) was 0% and the “Population Mitochondria Different-Phenotype (%)” value (U2OS [1]; [12]) was 8%. The “Population Mitotic Cells (%)” value (U2OS [1]; [12]) was 68%, the “Population Normal (%)” value (U2OS [1]; [12]) was 88% and the “Population Pyknosed Nuclei (%)” value (U2OS [1]; [12]) was 24%. The “Population Tubulin-Different-Phenotype (%)” value (U2OS [1]; [12]) was 9%, the “Total Cell Count” value (U2OS [1]; [12]) was 157 and the “Population Apoptotic (%)” value (U2OS [1]; [13]) was 29%. The “Population Fragmented Nuclei (%)” value (U2OS [1]; [13]) was 14%, the “Population Healthy Nuclei (%)” value (U2OS [1]; [13]) was 68% and the “Population Hoechst High Intensity Objects (%)” value (U2OS [1]; [13]) was 8%. The “Population Membrane Permeable-Phenotype (%)” value (U2OS [1]; [13]) was 2%, the “Population Mitochondria Different-Phenotype (%)” value (U2OS [1]; [13]) was 7% and the “Population Mitotic Cells (%)” value (U2OS [1]; [13]) was 70%. The “Population Normal (%)” value (U2OS [1]; [13]) was 91%, the “Population Pyknosed Nuclei (%)” value (U2OS [1]; [13]) was 16% and the “Population Tubulin-Different-Phenotype (%)” value (U2OS [1]; [13]) was 12%. The “Total Cell Count” value (U2OS [1]; [13]) was 113, the “Population Apoptotic (%)” value (U2OS [1]; [14]) was 70% and the “Population Fragmented Nuclei (%)” value (U2OS [1]; [14]) was 14%. For the same compound, the “Population Healthy Nuclei (%)” value (U2OS [1]; [14]) was 60%, the “Population Hoechst High Intensity Objects (%)” value (U2OS [1]; [14]) was 6% and the “Population Membrane Permeable-Phenotype (%)” value (U2OS [1]; [14]) was 56%. For the same compound, the “Population Mitochondria Different-Phenotype (%)” value (U2OS [1]; [14]) was 98%, the “Population Mitotic Cells (%)” value (U2OS [1]; [14]) was 30% and the “Population Normal (%)” value (U2OS [1]; [14]) was 93%. For the same compound, the “Population Pyknosed Nuclei (%)” value (U2OS [1]; [14]) was 24%, the “Population Tubulin-Different-Phenotype (%)” value (U2OS [1]; [14]) was 98% and the “Total Cell Count” value (U2OS [1]; [14]) was 218. For the same compound, the “Population Apoptotic (%)” value (U2OS [1]; [15]) was 90%, the “Population Fragmented Nuclei (%)” value (U2OS [1]; [15]) was 18% and the “Population Healthy Nuclei (%)” value (U2OS [1]; [15]) was 59%. For the same compound, the “Population Hoechst High Intensity Objects (%)” value (U2OS [1]; [15]) was 7%, the “Population Membrane Permeable-Phenotype (%)” value (U2OS [1]; [15]) was 82% and the “Population Mitochondria Different-Phenotype (%)” value (U2OS [1]; [15]) was 100%. The “Population Mitotic Cells (%)” value (U2OS [1]; [15]) was 9%, the “Population Normal (%)” value (U2OS [1]; [15]) was 92% and the “Population Pyknosed Nuclei (%)” value (U2OS [1]; [15]) was 22%. For the same compound, the “Population Tubulin-Different-Phenotype (%)” value (U2OS [1]; [15]) was 96%, the “Total Cell Count” value (U2OS [1]; [15]) was 112 and the “Population Apoptotic (%)” value (U2OS [1]; [16]) was 27%. For the same compound, the “Population Fragmented Nuclei (%)” value (U2OS [1]; [16]) was 11%, the “Population Healthy Nuclei (%)” value (U2OS [1]; [16]) was 64% and the “Population Hoechst High Intensity Objects (%)” value (U2OS [1]; [16]) was 10%. For the same compound, the “Population Mitochondria Different-Phenotype (%)” value (U2OS [1]; [16]) was 4%, the “Population Mitotic Cells (%)” value (U2OS [1]; [16]) was 72% and the “Population Normal (%)” value (U2OS [1]; [16]) was 89%. The “Population Pyknosed Nuclei (%)” value (U2OS [1]; [16]) was 24%, the “Population Tubulin-Different-Phenotype (%)” value (U2OS [1]; [16]) was 15% and the “Total Cell Count” value (U2OS [1]; [16]) was 194. The “Population Apoptotic (%)” value (U2OS [1]; [17]) was 29%, the “Population Fragmented Nuclei (%)” value (U2OS [1]; [17]) was 8% and the “Population Healthy Nuclei (%)” value (U2OS [1]; [17]) was 78%. For the same compound, the “Population Hoechst High Intensity Objects (%)” value (U2OS [1]; [17]) was 8%, the “Population Membrane Permeable-Phenotype (%)” value (U2OS [1]; [17]) was 2% and the “Population Mitochondria Different-Phenotype (%)” value (U2OS [1]; [17]) was 8%. For the same compound, the “Population Mitotic Cells (%)” value (U2OS [1]; [17]) was 70%, the “Population Normal (%)” value (U2OS [1]; [17]) was 91% and the “Population Pyknosed Nuclei (%)” value (U2OS [1]; [17]) was 12%. The “Population Tubulin-Different-Phenotype (%)” value (U2OS [1]; [17]) was 24%, the “Total Cell Count” value (U2OS [1]; [17]) was 141 and the “Population Apoptotic (%)” value (U2OS [1]; [18]) was 79%. For the same compound, the “Population Fragmented Nuclei (%)” value (U2OS [1]; [18]) was 20%, the “Population Healthy Nuclei (%)” value (U2OS [1]; [18]) was 44% and the “Population Hoechst High Intensity Objects (%)” value (U2OS [1]; [18]) was 11%. For the same compound, the “Population Membrane Permeable-Phenotype (%)” value (U2OS [1]; [18]) was 55%, the “Population Mitochondria Different-Phenotype (%)” value (U2OS [1]; [18]) was 100% and the “Population Mitotic Cells (%)” value (U2OS [1]; [18]) was 20%. For the same compound, the “Population Normal (%)” value (U2OS [1]; [18]) was 88%, the “Population Pyknosed Nuclei (%)” value (U2OS [1]; [18]) was 35% and the “Population Tubulin-Different-Phenotype (%)” value (U2OS [1]; [18]) was 92%. The “Total Cell Count” value (U2OS [1]; [18]) was 337, the “Population Apoptotic (%)” value (U2OS [1]; [19]) was 92% and the “Population Fragmented Nuclei (%)” value (U2OS [1]; [19]) was 12%. For the same compound, the “Population Healthy Nuclei (%)” value (U2OS [1]; [19]) was 63%, the “Population Hoechst High Intensity Objects (%)” value (U2OS [1]; [19]) was 12% and the “Population Membrane Permeable-Phenotype (%)” value (U2OS [1]; [19]) was 75%. For the same compound, the “Population Mitochondria Different-Phenotype (%)” value (U2OS [1]; [19]) was 97%, the “Population Mitotic Cells (%)” value (U2OS [1]; [19]) was 7% and the “Population Normal (%)” value (U2OS [1]; [19]) was 87%. The “Population Pyknosed Nuclei (%)” value (U2OS [1]; [19]) was 24%, the “Population Tubulin-Different-Phenotype (%)” value (U2OS [1]; [19]) was 88% and the “Total Cell Count” value (U2OS [1]; [19]) was 149. For the same compound, the “Growth Rate” value (Fibroblast; [3]) was 0, the “Growth Rate” value (Fibroblast; 6 h, replicate number 2, timepoint 6 hours) was 1 and the “Growth Rate” value (Fibroblast; [5]) was 1. For the same compound, the “Growth Rate” value (Fibroblast; [6]) was 1, the “Growth Rate” value (Fibroblast; 18 h, replicate number 2, timepoint 18 hours) was 0 and the “Growth Rate” value (Fibroblast; [7]) was 1. For the same compound, the “Growth Rate” value (Fibroblast; 24 h, replicate number 2, timepoint 24 hours) was 0, the “Growth Rate” value (U2OS [2]; 0 h, replicate number 1, timepoint 0 hours) was 1 and the “Growth Rate” value (U2OS [2]; [3]) was 0. The “Growth Rate” value (U2OS [2]; [4]) was 1, the “Growth Rate” value (U2OS [2]; [5]) was 1 and the “Growth Rate” value (U2OS [2]; [6]) was 1. The “Growth Rate” value (U2OS [2]; [7]) was 1.
